In ChEMBL document CHEMBL1287758, “Synthesis of D- and L-tyrosine-chlorambucil analogs active against breast cancer cell lines” (Bioorg Med Chem Lett, 2010):

Key:
Format in all cases: functional, cell-based
[1] = Cytotoxicity against estrogen receptor-negative human MDA-MB-436 cells by MTT assay
In short: (§1)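 MTT read-out after 72 h continuous exposure of human breast cancer cells to compound. Each assay run in duplicate; IC50 taken from three independent experiments and reported as mean SEM. Chlorambucil served as positive control.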

[2] = test system: MDA-MB-468; test: Cytotoxicity against estrogen receptor-negative human MDA-MB-468 cells by MTT assay; in short: as §1
[3] = test system: MDA-MB-231; test: Cytotoxicity against estrogen receptor-negative human MDA-MB-231 cells by MTT assay; in short: as §1
[4] = test system: MCF7; test: Cytotoxicity against estrogen receptor-positive human MCF7 cells by MTT assay; in short: as §1
[5] = Homo sapiens, MCF7, read-out: IC50
[6] = Homo sapiens, MDA-MB-436, read-out: IC50
[7] = Homo sapiens, MDA-MB-468, read-out: IC50
[8] = Homo sapiens, MDA-MB-231, read-out: IC50

SMILES | IC50 ([1]; mda-mb-436) | IC50 ([2]; mda-mb-468) | IC50 ([3]; mda-mb-231) | IC50 [4, 5] | IC50 ([4]; mcf7) | IC50 [1, 6] | IC50 [2, 7] | IC50 [3, 8]
COC(=O)[C@H](Cc1ccc(O)cc1)NC(=O)CCCCCCCCCCNC(=O)CCCc1ccc(N(CCCl)CCCl)cc1 | Not Active | Not Active | Not Active | 67.9 µM | – | – | – | –
O=C(CCCc1ccc(N(CCCl)CCCl)cc1)NCCCCCCCCCCC(=O)N[C@H](CO)Cc1ccc(O)cc1 | Not Active | Not Active | Not Active | 19.4 µM | – | – | – | –
COC(=O)[C@@H](Cc1ccc(O)cc1)NC(=O)CCCCCCCCCCNC(=O)CCCc1ccc(N(CCCl)CCCl)cc1 | – | – | Not Active | – | Not Active | – | – | –
O=C(CCCc1ccc(N(CCCl)CCCl)cc1)NCCCCCCCCCCC(=O)N[C@@H](CO)Cc1ccc(O)cc1 | – | – | Not Active | 16.3 µM | – | – | – | –
O=C(CCCc1ccc(N(CCCl)CCCl)cc1)NCCCCCC(=O)N[C@@H](CO)Cc1ccc(O)cc1 | – | – | – | 67 µM | – | – | – | –
COC(=O)[C@H](Cc1ccc(O)cc1)NC(=O)CCCc1ccc(N(CCCl)CCCl)cc1 | – | – | – | 31.9 µM | – | 15.4 µM | 62.5 µM | 37.8 µM
O=C(CCCc1ccc(N(CCCl)CCCl)cc1)N[C@H](CO)Cc1ccc(O)cc1 | – | – | – | 34.1 µM | – | 24.4 µM | 55.1 µM | 39.6 µM
COC(=O)[C@H](Cc1ccc(O)cc1)NC(=O)CCCCCNC(=O)CCCc1ccc(N(CCCl)CCCl)cc1 | – | – | – | 25.4 µM | – | 15 µM | 59 µM | 36.8 µM
O=C(CCCc1ccc(N(CCCl)CCCl)cc1)NCCCCCC(=O)N[C@H](CO)Cc1ccc(O)cc1 | – | – | – | 62.2 µM | – | 28.9 µM | 77.3 µM | 55.1 µM
COC(=O)[C@@H](Cc1ccc(O)cc1)NC(=O)CCCc1ccc(N(CCCl)CCCl)cc1 | – | – | – | 50 µM | – | – | – | 47.2 µM
O=C(CCCc1ccc(N(CCCl)CCCl)cc1)N[C@@H](CO)Cc1ccc(O)cc1 | – | – | – | 31.4 µM | – | – | – | 29.8 µM
COC(=O)[C@@H](Cc1ccc(O)cc1)NC(=O)CCCCCNC(=O)CCCc1ccc(N(CCCl)CCCl)cc1 | – | – | – | 152 µM | – | – | – | –
O=C(O)CCCc1ccc(N(CCCl)CCCl)cc1 [CHLORAMBUCIL] | – | – | – | 130 µM | – | 132 µM | 147 µM | 137 µM
